Experimental data from ChEMBL document CHEMBL1126033, “C-terminal modifications of nonpeptide renin inhibitors: improved oral bioavailability via modification of physicochemical properties” (J Med Chem, 1992).

What was measured:
[1] = Bioavailability in ferret; conditions: in vivo
Mustela putorius furo [2] = experiment: Average area under curve value dosed at 0.3 mg/kg, iv in ferrets.; conditions: ferret, in vivo
[3] = Bioavailability in monkey (i.d. dosing); type: ADME, organism-based; conditions: in vivo
Outline: (§1)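 Male cynomolgus monkeys (3–5 kg) salt-depleted with furosemide 5 mg/kg po on days 7 and 1 plus a low-salt diet. Fasted, pentobarbital anesthesia. Intraduodenal dose of 10 mg/kg as HCl salt solution. Portal and systemic plasma drug levels measured by bioassay. Bioavailability = dose-normalized AUCid/AUCiv ×100 (trapezoidal integration; iv fit biexponential), mean ± SEM.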

[4] = Average peak plasma drug concentration after id dose of 10 mg/kg in ferrets(Plasma samples collected from arterial blood).; conditions: ferret, plasma (from arterial blood)
[5] = (§2) Average peak plasma drug concentration after id dose of 10 mg/kg in ferrets(Plasma samples collected from portal blood).; conditions: ferret, plasma (from portal blood)
[6] = Average peak plasma drug concentration after iv dose of 0.3 mg/kg in ferrets.; conditions: ferret, plasma
Mustela putorius furo [7] = experiment: (§3) Average area under curve value dosed at 10 mg/kg, id in ferrets.; type: ADME, organism-based; parameters: dose 10 mg/kg, route intraduodenal; conditions: ferret, in vivo, other
Outline: (§4)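 Fasted male Fitch ferrets (0.4–1.2 kg) under Inactin anesthesia (100–120 mg/kg ip), catheterized in carotid artery, jugular vein, portal vein and trachea. Single 10 mg/kg intraduodenal dose of HCl salt solution. 6 portal and 7 arterial samples taken over 180 min. Plasma drug measured by renin-inhibition bioassay with serial dilution and acetonitrile precipitation. AUC by trapezoidal integration; peak is the mean of each animal's maximum.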

[8] = Partition coefficient (logD6.5); conditions: octanol/water, pH 6.5
[9] = Partition coefficient (logD7.4); conditions: octanol/water, pH 7.4
[10] = target: T1, Gastricsin (Homo sapiens) (UniProt P20142); experiment: Inhibitory activity against human Gastricsin at a concentration of 1 x 10e-5 M
T1 sequence (whole entry): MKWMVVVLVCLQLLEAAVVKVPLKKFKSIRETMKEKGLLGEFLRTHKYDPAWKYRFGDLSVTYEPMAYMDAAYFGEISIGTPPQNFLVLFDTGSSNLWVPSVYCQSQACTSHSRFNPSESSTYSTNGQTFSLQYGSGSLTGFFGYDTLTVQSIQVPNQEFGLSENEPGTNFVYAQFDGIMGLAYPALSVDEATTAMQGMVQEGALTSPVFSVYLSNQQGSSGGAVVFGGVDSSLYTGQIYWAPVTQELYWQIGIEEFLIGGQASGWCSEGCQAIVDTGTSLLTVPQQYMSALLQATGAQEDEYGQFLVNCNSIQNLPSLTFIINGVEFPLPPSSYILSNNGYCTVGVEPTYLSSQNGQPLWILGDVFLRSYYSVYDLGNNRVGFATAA

Pepsin A (Sus scrofa) = Pepsin A (Sus scrofa) (UniProt P00791); experiment: Inhibitory activity against porcine pepsin at a concentration of 1 x 10e-5 M
Renin [11] = target: T2, Renin (Homo sapiens, UniProt P00797); type: cell-free, Plasma
T2 sequence (P00797 whole entry): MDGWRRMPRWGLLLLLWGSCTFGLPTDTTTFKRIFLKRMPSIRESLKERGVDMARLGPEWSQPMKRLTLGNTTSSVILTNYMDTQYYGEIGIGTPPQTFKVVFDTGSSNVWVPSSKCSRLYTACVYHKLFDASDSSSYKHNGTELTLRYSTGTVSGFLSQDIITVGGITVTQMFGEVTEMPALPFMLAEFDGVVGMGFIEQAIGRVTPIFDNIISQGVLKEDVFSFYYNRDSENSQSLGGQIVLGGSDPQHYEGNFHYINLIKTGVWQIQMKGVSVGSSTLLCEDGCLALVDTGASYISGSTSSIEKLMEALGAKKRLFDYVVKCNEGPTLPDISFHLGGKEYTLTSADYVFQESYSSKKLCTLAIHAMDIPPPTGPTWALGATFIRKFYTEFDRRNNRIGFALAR

Renin [12] = target: T2, Renin; experiment: In vitro activity against human renin (pH 6.0)
[13] = target: Cathepsin D (Homo sapiens) (UniProt P07339); experiment: Inhibitory activity against human cathepsin D at a concentration of 1 x 10e-5 M
Outline: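 Human spleen cathepsin D, purified by hemoglobin affinity chromatography and assayed with hemoglobin substrate.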

[14] = target: T3, Cathepsin G (Homo sapiens) (UniProt P08311); experiment: Inhibitory activity against human cathepsin G at a concentration of 1 x 10e-5 M
T3 sequence (whole entry): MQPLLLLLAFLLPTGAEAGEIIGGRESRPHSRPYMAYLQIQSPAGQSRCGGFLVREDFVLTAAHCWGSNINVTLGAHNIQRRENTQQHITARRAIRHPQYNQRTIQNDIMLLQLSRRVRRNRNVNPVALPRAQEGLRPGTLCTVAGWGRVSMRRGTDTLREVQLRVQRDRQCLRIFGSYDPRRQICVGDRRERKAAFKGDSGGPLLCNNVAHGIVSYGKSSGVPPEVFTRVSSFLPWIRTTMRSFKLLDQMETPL
Outline: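 Human leukocyte cathepsin G, assayed with N-succinyl-Ala-Ala-Pro-Phe-4-nitroanilide substrate.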

Cathepsin D (Bos taurus) = target: T4, Cathepsin D (Bos taurus) (UniProt P80209); experiment: Inhibitory activity against bovine cathepsin D at a concentration of 1 x 10e-5 M
T4 sequence (whole entry): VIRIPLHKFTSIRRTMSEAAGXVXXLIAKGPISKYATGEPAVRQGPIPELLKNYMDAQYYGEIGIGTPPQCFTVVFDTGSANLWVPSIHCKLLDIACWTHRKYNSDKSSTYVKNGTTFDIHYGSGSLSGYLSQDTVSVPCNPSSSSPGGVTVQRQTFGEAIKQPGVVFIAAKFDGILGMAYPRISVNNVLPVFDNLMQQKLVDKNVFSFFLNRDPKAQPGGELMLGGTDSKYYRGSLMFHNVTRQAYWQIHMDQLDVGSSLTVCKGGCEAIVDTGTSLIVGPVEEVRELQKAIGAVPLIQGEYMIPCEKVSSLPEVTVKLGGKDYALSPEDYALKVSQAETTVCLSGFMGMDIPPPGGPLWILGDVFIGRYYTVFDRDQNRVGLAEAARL

[15] = Inhibitory activity against monkey plasma at pH 7.4; conditions: Cercopithecidae
[16] = Bioavailability in monkey (dose 10 mg/kg i.d.); type: ADME, organism-based; conditions: primates, in vivo; outline: as §1
[17] = as §2; type: ADME, organism-based, Mustela putorius furo; parameters: dose 10 mg/kg, route intraduodenal; conditions: ferret, read-out: Average peak Concn; outline: as §4
Mustela putorius furo [18] = experiment: as §3; conditions: ferret, in vivo, other

Pepsin A (Sus scrofa), sequence (P00791 60-385 limits assumed): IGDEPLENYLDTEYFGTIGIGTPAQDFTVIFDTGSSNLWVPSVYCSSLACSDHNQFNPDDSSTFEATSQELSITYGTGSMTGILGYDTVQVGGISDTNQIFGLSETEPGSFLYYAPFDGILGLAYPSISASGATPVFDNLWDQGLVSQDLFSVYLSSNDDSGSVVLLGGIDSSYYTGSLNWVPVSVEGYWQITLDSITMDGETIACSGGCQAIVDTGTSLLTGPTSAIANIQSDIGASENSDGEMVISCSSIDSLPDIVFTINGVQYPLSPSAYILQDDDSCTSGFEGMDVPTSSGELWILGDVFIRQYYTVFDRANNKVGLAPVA
Cathepsin D (Homo sapiens), sequence (P07339 65-162 limits assumed): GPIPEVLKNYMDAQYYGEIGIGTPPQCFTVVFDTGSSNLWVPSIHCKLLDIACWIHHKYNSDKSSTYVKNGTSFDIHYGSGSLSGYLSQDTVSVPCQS
Cathepsin D (Homo sapiens), sequence (P07339 169-412 limits assumed): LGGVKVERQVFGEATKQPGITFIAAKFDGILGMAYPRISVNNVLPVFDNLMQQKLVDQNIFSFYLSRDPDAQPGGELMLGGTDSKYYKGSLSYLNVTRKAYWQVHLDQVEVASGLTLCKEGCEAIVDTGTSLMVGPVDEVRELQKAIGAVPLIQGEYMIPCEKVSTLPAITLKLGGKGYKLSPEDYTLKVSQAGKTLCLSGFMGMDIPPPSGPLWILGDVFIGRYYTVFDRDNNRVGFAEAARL

| Structure (SMILES) | bioavailability [1] [%] | Average AUC (Mustela putorius furo [2]) [ng·h/mL] | Cmax [4] [ng/mL] | Cmax [5] [ng/mL] | Cmax [6] [ng/mL] | logD [8] | logD [9] | IC50 (Renin [11]) [nM] | bioavailability [16] [%] | also measured |
| --- | --- | --- | --- | --- | --- | --- | --- | --- | --- | --- |
| CCCC[C@H](O[C@@H](Cc1ccccc1)C(=O)N1CCC(OCOC)CC1)C(=O)N[C@@H](CC1CCCCC1)[C@@H](O)C[C@H](C(=O)NCCCN1CCOCC1)C(C)C | 28 | 588 | 4830 | 6010 | 2110 | 3.3 | 4.3 | 2.8 | – | bioavailability ([3]; primates): 16%; Avg AUC, (Mustela putorius furo [7]): 391 µg/min/mL; inhibition [10]: 11%; inhibition (Pepsin A (Sus scrofa)): 13%; IC50 (Renin [12]): 2.4 nM; inhibition [13]: 6%; inhibition [14]: 0%; inhibition (Cathepsin D (Bos taurus)): 3%; IC50 [15]: 1.5 nM |
| CCCC[C@H](O[C@@H](Cc1ccccc1)C(=O)N1CCC(OCOC)CC1)C(=O)N[C@@H](CC1CCCCC1)[C@@H](O)[C@@H](O)CC(C)C | – | – | – | – | – | 4.8 | 4.8 | – | 2.5 | – |
| CCCC[C@H](N[C@@H](Cc1ccccc1)C(=O)N1CCC(OCOC)CC1)C(=O)N[C@@H](CC1CCCCC1)[C@@H](O)[C@@H](O)CC(C)C | – | – | – | – | – | – | – | – | 2.9 | – |
| CCCC[C@H](O[C@@H](Cc1ccccc1)C(=O)N1CCC(OCOC)CC1)C(=O)N[C@@H](CC1CCCCC1)[C@@H](O)C[C@H](C(=O)NCCCn1ccnc1)C(C)C | 25 | 410 | 2790 | – | 3390 | 4 | 4 | 3 | – | Cmax [17]: 2420 ng/mL; Average AUC (Mustela putorius furo [18]): 3380 ng·h/mL |
| CCCC[C@H](O[C@@H](Cc1ccccc1)C(=O)N1CCC(OCOC)CC1)C(=O)N[C@@H](CC1CCCCC1)[C@@H](O)C[C@H](C(=O)NCCN1CCOCC1)C(C)C | 45 | 472 | 2770 | 4350 | 1320 | > 5 | > 5 | 3.7 | – | Average AUC (Mustela putorius furo [18]): 7080 ng·h/mL; IC50 (Renin [12]): 1 nM |
| COc1ccc(C[C@H](NC(=O)CC(C)(C)N)C(=O)N[C@@H](Cc2cnc[nH]2)C(=O)N[C@@H](CC2CCCCC2)[C@@H](O)[C@@H](O)CC(C)C)cc1 | – | – | – | – | – | – | – | – | – | bioavailability ([3]; cercopithecidae): 1.7% |
| CCCCNC(=O)[C@@H](C[C@H](O)[C@H](CC1CCCCC1)NC(=O)[C@H](CCCC)O[C@@H](Cc1ccccc1)C(=O)N1CCC(OCOC)CC1)C(C)C | – | – | – | – | – | 4.7 | 4.7 | – | 2.5 | – |
| CCCC[C@H](O[C@@H](Cc1ccccc1)C(=O)N1CCC(OCOC)CC1)C(=O)N[C@@H](CC1CCCCC1)[C@@H](O)C[C@H](NC(=O)OCCN1CCOCC1)C(C)C | 70 | 258 | 2840 | 5010 | 920 | 3.6 | 3.7 | 7.5 | – | Avg AUC, (Mustela putorius furo [7]): 363 µg/min/mL |
